Paper PMC13424379 (Fundamental Research, 2024)

Assays:
[1] = system: Tg (fli1a: EGFP) zebrafish; assay: Zebrafish vascular injury model; type: in vivo; details: for dose relation of the ameliorative effect on vascular injury: different concentrations, PTK787 model
Method in brief: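 Tg(fli1a:EGFP) embryos at 24 hpf were dechorionated with 1 mg·mL⁻¹ protease E and placed 10 per well, 3 wells per group, in fish water (NaCl/KCl/CaCl2/MgSO4). Groups were vehicle (0.1% DMSO), 0.2 µg·mL⁻¹ PTK787, PTK787 plus 0.2 mg·mL⁻¹ aspirin, and PTK787 plus test compound. Exposure lasted 24 h at 28.5 °C on a 14/10 h light/dark cycle. ISV development was observed and ISV length measured.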

T1R3 = target: T1, T1R3 (Homo sapiens, UniProt Q7RTX0); assay: T1R3-HEMT biosensor interaction, dissociation constant; type: binding
T1 sequence (Q7RTX0 21-852): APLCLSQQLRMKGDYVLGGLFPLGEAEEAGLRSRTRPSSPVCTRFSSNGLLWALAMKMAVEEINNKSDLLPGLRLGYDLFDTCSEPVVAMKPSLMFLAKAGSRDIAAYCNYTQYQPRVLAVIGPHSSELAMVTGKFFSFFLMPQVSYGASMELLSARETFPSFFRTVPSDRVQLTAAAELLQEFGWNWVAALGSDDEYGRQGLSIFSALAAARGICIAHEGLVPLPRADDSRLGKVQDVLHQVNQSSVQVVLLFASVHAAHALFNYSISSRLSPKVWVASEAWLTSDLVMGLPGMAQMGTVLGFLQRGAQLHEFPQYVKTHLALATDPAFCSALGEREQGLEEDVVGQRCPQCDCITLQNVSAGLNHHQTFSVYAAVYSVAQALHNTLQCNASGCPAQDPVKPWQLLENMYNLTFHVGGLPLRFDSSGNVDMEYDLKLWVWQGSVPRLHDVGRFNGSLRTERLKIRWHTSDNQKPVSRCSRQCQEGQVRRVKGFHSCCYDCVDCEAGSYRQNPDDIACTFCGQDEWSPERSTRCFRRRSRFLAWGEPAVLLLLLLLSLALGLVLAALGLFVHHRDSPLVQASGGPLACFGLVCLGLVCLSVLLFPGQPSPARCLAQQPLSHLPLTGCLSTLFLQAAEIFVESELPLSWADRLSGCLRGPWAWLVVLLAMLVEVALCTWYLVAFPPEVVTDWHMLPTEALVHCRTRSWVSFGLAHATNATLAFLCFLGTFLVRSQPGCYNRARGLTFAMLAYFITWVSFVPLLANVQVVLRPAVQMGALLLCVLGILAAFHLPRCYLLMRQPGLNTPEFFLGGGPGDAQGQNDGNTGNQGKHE

Tg (mpx: EGFP) zebrafish = assay: Zebrafish immunocompromised model; type: in vivo; details: for immune enhancement (number of neutrophils): compared to the model group
T1R2 = target: T2, T1R2 (Homo sapiens, UniProt Q8TE23); assay: T1R2-HEMT biosensor interaction, dissociation constant; type: binding
T2 sequence (Q8TE23 20-839): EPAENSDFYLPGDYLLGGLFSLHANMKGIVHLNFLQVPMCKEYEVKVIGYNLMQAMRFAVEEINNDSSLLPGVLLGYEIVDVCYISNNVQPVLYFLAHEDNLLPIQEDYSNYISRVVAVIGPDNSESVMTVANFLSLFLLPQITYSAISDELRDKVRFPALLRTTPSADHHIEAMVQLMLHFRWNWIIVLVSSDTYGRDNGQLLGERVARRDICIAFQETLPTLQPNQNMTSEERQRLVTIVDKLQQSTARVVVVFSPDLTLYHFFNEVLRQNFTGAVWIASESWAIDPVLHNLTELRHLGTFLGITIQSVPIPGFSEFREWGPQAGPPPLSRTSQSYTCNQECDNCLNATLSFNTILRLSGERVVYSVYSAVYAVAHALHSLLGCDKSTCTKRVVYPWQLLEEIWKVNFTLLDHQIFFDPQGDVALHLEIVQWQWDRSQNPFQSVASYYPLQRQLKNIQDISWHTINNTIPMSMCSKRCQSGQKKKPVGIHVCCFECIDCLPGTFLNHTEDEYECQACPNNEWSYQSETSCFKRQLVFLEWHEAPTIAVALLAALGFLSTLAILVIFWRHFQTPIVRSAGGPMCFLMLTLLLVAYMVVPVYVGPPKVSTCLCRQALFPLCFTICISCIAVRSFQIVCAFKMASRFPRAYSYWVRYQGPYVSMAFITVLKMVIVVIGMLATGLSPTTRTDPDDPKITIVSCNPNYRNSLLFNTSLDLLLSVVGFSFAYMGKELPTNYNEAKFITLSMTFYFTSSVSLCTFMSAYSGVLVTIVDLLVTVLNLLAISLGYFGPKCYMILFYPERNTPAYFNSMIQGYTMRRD
Method in brief: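 Recombinant T1R2 and T1R3 proteins (100 μg·mL⁻¹) were immobilised on an AlGaAs/GaAs HEMT chip at 4 °C. Test compounds in 0.5% DMSO were applied at eleven concentrations from 0.1 pmol·L⁻¹ to 1 mmol·L⁻¹. KD was derived by a linear fit of [C]/ΔI against [C], where ΔI is the current change and ΔImax the saturated current change.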

[2] = 25 µM·L^−1, with 0.2 µg·mL^−1 PTK787, compared with the model group

Row | Compound | effect on ISVs [1, 2] | dose relation of the ameliorative effect on vascular injury [1] | Kd (T1R3) | Kd (T1R2) | other results
1 | COc1ccc(-c2coc3cc(O)ccc3c2=O)cc1O [calycosin] | significantly promote ISVs | stronger at a low dose | 0.641 nM | 0.0017 nM | immune enhancement (number of neutrophils) (Tg (mpx: EGFP) zebrafish; 50 µM·L^−1, with 100 µg·mL^−1 vinorelbine): immune-enhancing effect
2 | CCC1=C[C@@H]2CN(C1)Cc1c([nH]c3ccccc13)[C@@](C(=O)OC)(c1cc3c(cc1OC)N(C)[C@H]1[C@@](O)(C(=O)OC)[C@H](OC(C)=O)[C@]4(CC)C=CCN5CC[C@]31[C@@H]54)C2 [vinorelbine, Vinorelbine, reference compound] | – | – | – | – | number of neutrophils in the zebrafish tail (Tg (mpx: EGFP) zebrafish; 100 µg·mL^−1, model construction): significantly reduced
3 | Clc1ccc(Nc2nnc(Cc3ccncc3)c3ccccc23)cc1 [PTK787, Vatalanib (PTK787) 2HCl, reference compound] | – | – | – | – | total length of ISVs ([1]; 0.2 µg·mL^−1, compared with the control group, 24 h exposure): significantly reduce; teratogenicity ([1]; 0.2 µg·mL^−1, zebrafish embryos): not teratogenic
4 | C[C@@H]1CC[C@@]2(OC1)O[C@H]1C[C@H]3[C@@H]4CC=C5C[C@@H](O)C[C@@H](O)[C@]5(C)[C@H]4CC[C@]3(C)[C@H]1[C@@H]2C [ruscogenin] | significantly promote ISVs | stronger at medium and high doses | 0.217 nM | 52.5 nM | immune enhancement (number of neutrophils) (Tg (mpx: EGFP) zebrafish; 100 µM·L^−1, with 100 µg·mL^−1 vinorelbine): immune-enhancing effect
5 | C=C1CCC[C@]2(C)C=C3OC(=O)C(C)=C3C[C@@H]12 [atractylenolide I] | – | dose-dependent effects | 0.0882 nM | 1.06 nM | effect on ISVs ([1]; 50 µM·L^−1, with 0.2 µg·mL^−1 PTK787, compared with the model group): significantly promote ISVs
